ChEMBL document CHEMBL3232844, “Synthesis and structure activity relationships of schweinfurthin indoles” (2014)

Assays:
Type in all cases: functional
HL-60(TB) = assay: Cytotoxicity against human HL-60(TB) cells
Method in brief: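 Tested within the NCI 60-cell-line screen, with GI50 as the read-out. Values are the average of two independent experiments. The lowest concentration tested was 10 nM.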

K562 = assay: Cytotoxicity against human K562 cells
Method in brief: (§1)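 Tested in a 60-cell-line human tumor panel screen; the read-out is growth inhibition, reported as GI50 for each cell line.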

MOLT-4 = assay: Cytotoxicity against human MOLT4 cells; method in brief: as §1
A549 = assay: Cytotoxicity against human A549 cells; method in brief: as §1
[1] = Cytotoxicity against human EKVX cells; method in brief: as §1
NCI-H226 = assay: Cytotoxicity against human NCI-H226 cells; method in brief: as §1
NCI-H23 = assay: Cytotoxicity against human NCI-H23 cells; method in brief: as §1
HCC 2998 = assay: Cytotoxicity against human HCC2998 cells; method in brief: as §1
HCT-116 = assay: Cytotoxicity against human HCT116 cells; method in brief: as §1
[2] = Cytotoxicity against human HCT15 cells; method in brief: as §1
HT-29 = assay: Cytotoxicity against human HT-29 cells; method in brief: as §1
KM12 = assay: Cytotoxicity against human KM12 cells; method in brief: as §1
SF-268 = assay: Cytotoxicity against human SF268 cells; method in brief: as §1
SF-295 = assay: Cytotoxicity against human SF295 cells; method in brief: as §1
SF-539 = assay: Cytotoxicity against human SF539 cells; method in brief: as §1
SNB-75 = assay: Cytotoxicity against human SNB75 cells
Method in brief: (§2)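 Cell line run as part of the 60-cell-line screening panel; growth inhibition was reported as a GI50 for each line.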

U-251 = assay: Cytotoxicity against human U251 cells; method in brief: as §2
LOX IMVI = assay: Cytotoxicity against human LOXIMVI cells; method in brief: as §1
M14 = assay: Cytotoxicity against human M14 cells; method in brief: as §1
MDA-MB-435 = assay: Cytotoxicity against human MDA-MB-435 cells; method in brief: as §1
NCI-H460 = assay: Cytotoxicity against human NCI-H460 cells; method in brief: as §1
SK-MEL-2 = assay: Cytotoxicity against human SK-MEL-2 cells; method in brief: as §1
[3] = Cytotoxicity against human UACC257 cells; method in brief: as §2
IGROV-1 = assay: Cytotoxicity against human IGROV1 cells; method in brief: as §1
[4] = Cytotoxicity against human OVCAR3 cells; method in brief: as §1
[5] = Cytotoxicity against human OVCAR4 cells; method in brief: as §1
[6] = Cytotoxicity against human OVCAR5 cells; method in brief: as §1
[7] = Cytotoxicity against human OVCAR8 cells; method in brief: as §1
[8] = Cytotoxicity against human NCI-ADR-RES cells; method in brief: as §1
SK-OV-3 = assay: Cytotoxicity against human SKOV3 cells; method in brief: as §1
786-0 = assay: Cytotoxicity against human 786-0 cells; method in brief: as §1
A498 = assay: Cytotoxicity against human A498 cells; method in brief: as §1
ACHN = assay: Cytotoxicity against human ACHN cells; method in brief: as §1
CAKI-1 = assay: Cytotoxicity against human Caki1 cells; method in brief: as §1
RXF 393 = assay: Cytotoxicity against human RXF393 cells; method in brief: as §1
SN12C = assay: Cytotoxicity against human SN12C cells; method in brief: as §1
TK-10 = assay: Cytotoxicity against human TK10 cells; method in brief: as §2
[9] = Cytotoxicity against human UO31 cells; method in brief: as §2
DU-145 = assay: Cytotoxicity against human DU145 cells; method in brief: as §1
MCF7 = assay: Cytotoxicity against human MCF7 cells; method in brief: as §1
MDA-MB-231 = assay: Cytotoxicity against human MDA-MB-231 cells; method in brief: as §1
BT-549 = assay: Cytotoxicity against human BT549 cells; method in brief: as §1
T47D = assay: Cytotoxicity against human T47D cells; method in brief: as §2
[10] = read-out: pLC50 (the source's name) (converted)

In the case of COc1cc(/C=C/c2cc(O)c3ccn(C)c3c2)cc2c1O[C@]1(C)CC[C@@H](O)C(C)(C)[C@H]1C2, the GI50 (HL-60(TB)) is reported as 1.23 µM, the CC50 (HL-60(TB); [10]) is reported as > 100 µM and the TGI (HL-60(TB); read-out: pTGI (converted)) is reported as 58.9 µM. The GI50 (K562) was 0.794 µM, the CC50 (K562; [10]) was > 100 µM and the TGI (K562; read-out: pTGI (converted)) was > 100 µM. For the same compound, the GI50 (MOLT-4) was 0.447 µM, the CC50 (MOLT-4; [10]) was > 100 µM and the TGI (MOLT-4; read-out: pTGI (converted)) was 10.2 µM. For the same compound, the GI50 (A549) was 4.9 µM, the CC50 (A549; [10]) was > 100 µM and the TGI (A549; read-out: pTGI (converted)) was 64.6 µM. For the same compound, the GI50 [1] was 4.27 µM, the CC50 [1, 10] was > 100 µM and the TGI ([1]; read-out: pTGI (converted)) was 85.1 µM. It also gave a GI50 (NCI-H226) of 11.5 µM, a CC50 (NCI-H226; [10]) of 64.6 µM and a TGI (NCI-H226; read-out: pTGI (converted)) of 26.9 µM. For the same compound, the GI50 (NCI-H23) was 2.45 µM, the CC50 (NCI-H23; [10]) was > 100 µM and the TGI (NCI-H23; read-out: pTGI (converted)) was 30.2 µM. The GI50 (HCC 2998) was 4.57 µM, the CC50 (HCC 2998; [10]) was > 100 µM and the TGI (HCC 2998; read-out: pTGI (converted)) was 29.5 µM. The GI50 (HCT-116) was 1.17 µM, the CC50 (HCT-116; [10]) was > 100 µM and the TGI (HCT-116; read-out: pTGI (converted)) was 47.9 µM. For the same compound, the GI50 ([2]; HCT-15) was 0.832 µM, the CC50 ([2]; HCT-15, read-out: pLC50 (the source's name) (converted)) was > 100 µM and the TGI ([2]; HCT-15, read-out: pTGI (converted)) was 4.37 µM. It also gave a GI50 (HT-29) of 1.86 µM, a CC50 (HT-29; [10]) of 63.1 µM and a TGI (HT-29; read-out: pTGI (converted)) of 7.41 µM. For the same compound, the GI50 (KM12) was 1.26 µM, the CC50 (KM12; [10]) was 34.7 µM and the TGI (KM12; read-out: pTGI (converted)) was 7.08 µM. For the same compound, the GI50 (SF-268) was 2.04 µM, the CC50 (SF-268; [10]) was > 100 µM and the TGI (SF-268; read-out: pTGI (converted)) was 66.1 µM. The GI50 (SF-295; read-out: GI50) was 0.76 µM, the GI50 (SF-295; read-out: pGI50 (converted)) was 0.759 µM and the TGI (SF-295; read-out: pTGI (converted)) was 2.75 µM. The GI50 (SF-539) was 0.105 µM, the TGI (SF-539; read-out: pTGI (converted)) was 1.38 µM and the GI50 (SNB-75) was 0.138 µM. It also gave a CC50 (SNB-75; [10]) of 93.3 µM, a TGI (SNB-75; read-out: pTGI (converted)) of 8.91 µM and a GI50 (U-251) of 0.417 µM. The CC50 (U-251; [10]) was > 100 µM, the TGI (U-251; read-out: pTGI (converted)) was 63.1 µM and the GI50 (LOX IMVI) was 0.977 µM. For the same compound, the CC50 (LOX IMVI; [10]) was > 100 µM, the TGI (LOX IMVI; read-out: pTGI (converted)) was 50.1 µM and the GI50 (M14) was 0.525 µM. The CC50 (M14; [10]) was > 100 µM, the TGI (M14; read-out: pTGI (converted)) was 4.37 µM and the GI50 (MDA-MB-435) was 1.45 µM. The CC50 (MDA-MB-435; [10]) was > 100 µM, the TGI (MDA-MB-435; read-out: pTGI (converted)) was 47.9 µM and the GI50 (NCI-H460) was 1.66 µM. For the same compound, the CC50 (NCI-H460; [10]) was > 100 µM, the TGI (NCI-H460; read-out: pTGI (converted)) was > 100 µM and the GI50 (SK-MEL-2) was 0.692 µM. The CC50 (SK-MEL-2; [10]) was > 100 µM, the TGI (SK-MEL-2; read-out: pTGI (converted)) was 12.9 µM and the GI50 ([3]; UACC-257) was 1.74 µM. For the same compound, the CC50 ([3]; UACC-257, read-out: pLC50 (the source's name) (converted)) was > 100 µM, the TGI ([3]; UACC-257, read-out: pTGI (converted)) was 8.13 µM and the GI50 (IGROV-1) was 2.82 µM. For the same compound, the CC50 (IGROV-1; [10]) was > 100 µM, the TGI (IGROV-1; read-out: pTGI (converted)) was 46.8 µM and the GI50 ([4]; OVCAR-3) was 4.79 µM. For the same compound, the CC50 ([4]; OVCAR-3, read-out: pLC50 (the source's name) (converted)) was > 100 µM, the TGI ([4]; OVCAR-3, read-out: pTGI (converted)) was 42.7 µM and the GI50 ([5]; OVCAR-4) was 4.27 µM. The CC50 ([5]; OVCAR-4, read-out: pLC50 (the source's name) (converted)) was > 100 µM, the TGI ([5]; OVCAR-4, read-out: pTGI (converted)) was > 100 µM and the GI50 ([6]; OVCAR-5) was 12.3 µM. The CC50 ([6]; OVCAR-5, read-out: pLC50 (the source's name) (converted)) was > 100 µM, the TGI ([6]; OVCAR-5, read-out: pTGI (converted)) was 77.6 µM and the GI50 ([7]; OVCAR-8) was 11.2 µM. For the same compound, the CC50 ([7]; OVCAR-8, read-out: pLC50 (the source's name) (converted)) was > 100 µM, the TGI ([7]; OVCAR-8, read-out: pTGI (converted)) was 77.6 µM and the GI50 [8] was 9.55 µM. For the same compound, the CC50 [8, 10] was > 100 µM, the TGI ([8]; read-out: pTGI (converted)) was 69.2 µM and the GI50 (SK-OV-3) was 3.02 µM. The LC50 (SK-OV-3) was > 100 µM, the TGI (SK-OV-3; read-out: pTGI (converted)) was 72.4 µM and the GI50 (786-0) was 0.186 µM. For the same compound, the LC50 (concentration killing 50% of cells) (786-0) was > 100 µM, the GI50 (A498) was 6.03 µM and the CC50 (A498; [10]) was 89.1 µM. The TGI (A498; read-out: pTGI (converted)) was 38.9 µM, the GI50 (ACHN) was 0.776 µM and the LC50 (concentration killing 50% of cells) (ACHN) was > 100 µM. For the same compound, the TGI (ACHN; read-out: pTGI (converted)) was 55 µM, the GI50 (CAKI-1) was 2.29 µM and the LC50 (CAKI-1) was > 100 µM. It also gave a TGI (CAKI-1; read-out: pTGI (converted)) of 21.9 µM, a GI50 (RXF 393) of 0.0302 µM and an LC50 (RXF 393) of 8.71 µM. The TGI (RXF 393; read-out: pTGI (converted)) was 0.12 µM, the GI50 (SN12C) was 6.92 µM and the LC50 (SN12C) was > 100 µM. For the same compound, the TGI (SN12C; read-out: pTGI (converted)) was 91.2 µM, the GI50 (TK-10) was 3.72 µM and the LC50 (TK-10) was > 100 µM. The TGI (TK-10; read-out: pTGI (converted)) was 64.6 µM, the GI50 ([9]; UO-31) was 0.437 µM and the LC50 ([9]; UO-31) was > 100 µM. The TGI ([9]; UO-31, read-out: pTGI (converted)) was 7.24 µM, the GI50 (DU-145) was 3.8 µM and the LC50 (50% lethal concentration) (DU-145) was > 100 µM. For the same compound, the TGI (DU-145; read-out: pTGI (converted)) was 91.2 µM, the GI50 (MCF7) was 0.741 µM and the LC50 (MCF7) was > 100 µM. For the same compound, the TGI (MCF7; read-out: pTGI (converted)) was 42.7 µM, the GI50 (MDA-MB-231) was 1.12 µM and the LC50 (MDA-MB-231) was > 100 µM. For the same compound, the TGI (MDA-MB-231; read-out: pTGI (converted)) was 28.2 µM, the GI50 (BT-549) was 1.55 µM and the CC50 (BT-549; [10]) was > 100 µM. The TGI (BT-549; read-out: pTGI (converted)) was 39.8 µM, the GI50 (T47D) was 5.62 µM and the CC50 (T47D; [10]) was > 100 µM. It also gave a TGI (T47D; read-out: pTGI (converted)) of 60.3 µM.
